Data published in PubChem BioAssay AID720574 (Broad Institute, 2013).
Where “and” joins values, the source holds several entries; their conditions need not be identical. Equal entries are not always repeated. Screen size: about 96,000 compounds; about 140 (0.15%) were called active. The sample holds actives, similar compounds and a random draw of the others, so the mix is not that of the screen.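 The calls were made as follows: active = mean replicate inhibition above about 25%, with at least 55% of replicates also reaching it (limit read from the data, passing the limit was not always enough); inconclusive = only one of those two conditions met; inactive = neither condition met.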 Some structures have more than one record in an assay (separate samples or runs), and their calls can disagree.

Target: Lysine-specific demethylase 4C (Homo sapiens) (UniProt Q9H3R0)
Sequence (Q9H3R0 2-372 limits assumed): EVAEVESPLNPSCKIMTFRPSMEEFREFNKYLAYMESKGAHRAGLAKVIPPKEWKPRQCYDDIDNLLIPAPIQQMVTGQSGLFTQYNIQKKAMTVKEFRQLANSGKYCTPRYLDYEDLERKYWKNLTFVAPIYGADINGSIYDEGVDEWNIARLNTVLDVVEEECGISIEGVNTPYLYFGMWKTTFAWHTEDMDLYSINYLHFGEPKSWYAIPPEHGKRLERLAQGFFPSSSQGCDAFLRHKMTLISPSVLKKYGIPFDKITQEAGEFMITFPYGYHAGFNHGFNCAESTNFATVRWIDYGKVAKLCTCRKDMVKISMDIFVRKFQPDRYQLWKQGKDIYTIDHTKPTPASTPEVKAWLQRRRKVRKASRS
Assay: KDM4C H3K9me3 demethylation inhibition – biochemical, single concentration HTS, primary screen (AID 720574)
Conditions: GST-KDM4C 2-372, H3K9me3 peptide, LANCE TR-FRET; at 12.5 µM; stronger effect = higher value
Summary of the method: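 Material: GST-tagged GASC-1 (JMJD2C) catalytic fragment, aa 2-372 / Quantity: enzyme final amount 10 nM / Medium: HEPES buffer, pH 7.5, plus ascorbate / Doses: one test concentration per compound / Incubation: 30 min reaction, 60 min detection, RT / Measured by: LANCE TR-FRET / Read-out: inhibition from TR-FRET ratio decrease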

inhibition, inactive:
C[C@@H]1CN([C@@H](C)CO)C(=O)Cc2cc(NC(=O)Nc3ccc4c(c3)OCO4)ccc2O[C@H]1CN(C)S(=O)(=O)c1ccccc1 -0.169%
O=C(c1ccncc1)N1CC[C@@H]2[C@H]1c1cc(Br)ccc1N[C@@H]2CO 1.89%
C[C@H](CO)N1C[C@H](C)[C@H](CN(C)Cc2ccncc2)Oc2ncc(C#CCC3CCCCC3)cc2C1=O 2.4%
CO[C@@H]1CN(C)C(=O)c2ccc(NC(=O)c3ccccc3F)cc2OC[C@@H](C)N(CC2CCOCC2)C[C@H]1C 2.15%
COc1ccc(CNC(=O)C[C@H]2CC[C@@H]3[C@H](COc4ccc(NC(=O)C5CC5)cc4C(=O)N3C)O2)cc1 0.0505%
O=C(C[C@@H]1CC[C@H]2[C@@H](COC[C@@H](O)CN2S(=O)(=O)c2cccc(F)c2)O1)NCCCN1CCOCC1 -0.281%
O=C(C1CCCCC1)N1C[C@@H]2N[C@H](C1)C2c1ccc(-c2cccc(F)c2)cc1 (stereo partly specified) 4.43% and 0.21%
CCCN(C)C[C@H]1Oc2ncc(-c3cccnc3)cc2C(=O)N([C@@H](C)CO)C[C@@H]1C -0.329%
CS(=O)(=O)N1CC2(C1)[C@H](c1ccccc1)[C@@H](CO)N2C(=O)c1ccccc1 -0.995%
COc1ccc(S(=O)(=O)N[C@@H]2CC[C@@H](CC(=O)N3CCC(Cc4ccccc4)CC3)O[C@@H]2CO)cc1 -0.232%
COCC#Cc1ccc([C@H]2[C@H](CO)N3C(=O)CN(C(=O)Nc4ccccc4F)C[C@@H]23)cc1 0.262%
CN1C(=O)c2cc(NC(=O)C3CCC3)ccc2OC[C@@H]2O[C@@H](CC(=O)NCCc3ccncc3)CC[C@H]21 1.45%
CCCC#Cc1ccc([C@@H]2[C@@H](CO)N3C(=O)CN(C(=O)Nc4ccc(F)cc4)C[C@@H]23)cc1 -0.912%
CC(C)NC(=O)N[C@H]1CC[C@@H](CCNC(=O)C2CCC2)O[C@@H]1CO -2.41%
C[C@H](CO)N1C[C@H](C)[C@@H](CN(C)S(=O)(=O)c2ccccc2)OCCCC[C@H](C)Oc2ccc(NC(=O)NC3CCCCC3)cc2C1=O 0.616%
CN(C)CC(=O)N1CC2(C1)[C@H](c1ccccc1)[C@@H](CO)N2C(=O)C1CCCCC1 -0.237%
CO[C@@H]1CN(C)C(=O)c2cc(NC(=O)Nc3cc(F)ccc3F)ccc2OC[C@H](C)N(C(=O)c2ccccn2)C[C@@H]1C -1.15%
O=C(Nc1ccccc1F)N1CC(=O)N2[C@H](C1)[C@H](c1ccc(C#Cc3ccc(F)cc3)cc1)[C@@H]2CO 1.34%
O=C(NCc1ccc(F)cc1)[C@@H]1[C@@H](CO)[C@@H]2Cn3c(cccc3=O)[C@@H]2N1C(=O)c1cccnc1 -0.929%
O=C(C1CCC1)N1C[C@@H]2N[C@H](C1)C2c1ccc(-c2cncnc2)cc1 (stereo partly specified) 0.917%
COc1ccc2c3c([nH]c2c1)[C@@H](CO)N(Cc1ccccc1)CC31CCN(Cc2cncnc2)CC1 -1.85%
O=C(C[C@@H]1CC[C@@H]2[C@H](COC[C@H](O)CN2Cc2cccc(C(F)(F)F)c2)O1)NCc1ccc(F)cc1 3.72%
O=C(C1CCCC1)N1CC(=O)N2[C@@H](CO)[C@H](c3ccc(C#CC4CCCC4)cc3)[C@@H]2C1 0.0785%
C[C@H](CO)N1C[C@H](C)[C@@H](CN(C)S(C)(=O)=O)Oc2cc(C#CC3CC3)ccc2S1(=O)=O 4.29%
C/C=C/c1ccc([C@@H]2[C@H](CO)N(CC3CCOCC3)C23CN(S(=O)(=O)CC)C3)cc1 0.162%
COc1ccc(-c2cnc3c(c2)C(=O)N([C@H](C)CO)C[C@@H](C)[C@H](CN(C)C(=O)Cc2ccncc2)O3)cc1 -0.262%
COc1ccc2c3c(n(C)c2c1)[C@H](CO)N(C(=O)NC(C)C)CC31CN(CC2CCCCC2)C1 -0.934%
CN1C(=O)c2cc(NC(=O)C3CCCC3)ccc2OC[C@@H]2O[C@@H](CC(=O)NCCc3ccncc3)CC[C@@H]21 1.45%
CCCNC(=O)N1CC2(C1)[C@H](c1ccccc1)[C@@H](CO)N2C(=O)C1CC1 1.13%
O=C(Cc1cccnc1)N1CC(=O)N2[C@@H](CO)[C@@H](c3ccc(C#CC4CCCCC4)cc3)[C@@H]2C1 -0.852%
CO[C@@H]1CN(C)C(=O)c2ccc(NC(=O)NC(C)C)cc2OC[C@@H](C)N(Cc2ccc(-c3ccccn3)cc2)C[C@H]1C 0.434%
CC(C)(C)[S@@](=O)N1Cc2cc(C(=O)N3CCOCC3)nc(-c3cccc(-c4ccc(C#N)cc4)c3)c2[C@H]1CCO 1.6%
COC(=O)C[C@H]1C[C@H]2c3cc(NC(=O)NC4CCCCC4)ccc3O[C@H]2[C@H](CO)O1 9.44%
COc1ccc2c3c(n(C)c2c1)[C@H](CO)NCC31CCN(C(=O)Nc2ccccc2F)CC1 0.753%
COc1ccccc1S(=O)(=O)N[C@H]1CC[C@@H](CC(=O)NCc2cc(F)cc(F)c2)O[C@H]1CO -1.06%
C/C=C/c1ccc2c(c1)O[C@@H](CN(C)C(=O)NC1CCCC1)[C@@H](C)CN([C@H](C)CO)S2(=O)=O 0.88%
COCC(=O)N1CC2(C1)CN(C(=O)COC)[C@@H](CO)c1c2c2ccc(OC)cc2n1C 2.79%
O=C(NCC[C@H]1CC[C@H](NS(=O)(=O)c2ccccc2)[C@H](CO)O1)c1cc(Cl)cc(Cl)c1 -1.8%
Cc1noc(C)c1NC(=O)N[C@@H]1C=C[C@@H](CC(=O)Nc2ccccc2)O[C@H]1CO 1.04%
CN1[C@@H]2CN(C(=O)C3CCCCC3)c3ccccc3[C@@H]2[C@@H]1CO 4.33%

inhibition, 40% (active) and 1.58% (inactive):
Cc1ccccc1-c1ccc(C2[C@@H]3CN(C(=O)C4CCCCC4)C[C@H]2N3)cc1 (stereo partly specified)
